Consider six molecules from ChEMBL document CHEMBL2407014, “Suberoylanilide hydroxamic acid, a histone deacetylase inhibitor, induces the production of anti-inflammatory cyclodepsipeptides from Beauveria felina” (J Nat Prod, 2013).

The nature of data set [1]: Antiinflammatory activity in human neutrophils assessed as inhibition of FMLP-induced superoxide anion production treated 5 mins before FMLP addition measured after 10 mins. The format is functional, cell-based. Conditions: Neutrophil. In short, it runs like this: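 Neutrophils from healthy adult donors' venous blood (dextran sedimentation, Ficoll centrifugation), with 0.5 mg/mL ferricytochrome c and 1 mM Ca²⁺, equilibrated 37 °C 2 min, compound 5 min, cytochalasin B (1 μg/mL) 3 min, then FMLP 100 nM for 10 min. SOD-inhibitable (100 U/mL) ferricytochrome c reduction read continuously at 550 nm; IC50 as 50% inhibition concentration.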

Data set [2] can be described thus: Cytotoxicity against human neutrophils by LDH release assay. Conditions: neutrophil. It is filed as cell-based. (In general: Release of lactate dehydrogenase indicates damage to the cell membrane.)
The nature of data set [3]: Antiinflammatory activity in human neutrophils assessed as inhibition of FMLP-induced elastase release treated 5 mins before FMLP addition. It is filed as functional, cell-based. The conditions noted are these: Neutrophil. In short, it runs like this:
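Neutrophils (6 × 10⁵/mL) with MeO-Suc-Ala-Ala-Pro-Val-p-nitroanilide substrate (100 μM), equilibrated 37 °C 2 min, compound 5 min, then activated with FMLP (100 nM)/cytochalasin B (0.5 μg/mL). Absorbance at 405 nm monitored continuously; results as percentage of initial elastase rate; IC50 as concentration giving 50% inhibition.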

Each structure is given as a SMILES string. Starred links: 1 amine or outer side, 2 acyl side, 3 side chain; linkers in the order of their positions; H or OH if unused. Non-standard residues stand in square brackets, D forms with d. Residues, ends and D or L forms follow the SMILES beside them. ξ: configuration not given here. X1 = C[C@H]1CCN([*:1])[C@@H]1C(=O)[*:2]; X2 = CC1CCN([*:1])[C@@H]1C(=O)[*:2]; Hica(2S) = CC(C)C[C@H](O)C(=O)O; ξLac(3-iPr) = CC(C)CC(O)C(=O)O; NMeV = CN[C@H](C(=O)O)C(C)C; βAla = NCCC(=O)O

Usually IC50 stands for the concentration that gives 50% inhibition. In the case of `CC(C)C[C@@H]1OC(=O)CCNC(=O)[C@H](C(C)C)N(C)C(=O)[C@H](C(C)C)NC(=O)[C@H](Cc2ccccc2)NC(=O)[C@@H]2CCCN2C1=O` (cyclo(FV[NMeV][βAla][Hica(2S)]P)), in data set [1], the IC50 stood at 10 µM. For the same molecule, the Activity entry in data set [2] was “Non-toxic”.

Turning to `CC(C)C[C@@H]1OC(=O)CCNC(=O)[C@H](C(C)C)N(C)C(=O)[C@H](C(C)C)NC(=O)[C@H](Cc2ccccc2)NC(=O)[C@@H]2[C@@H](C)CCN2C1=O` (cyclo(FV[NMeV][βAla][Hica(2S)][X1])), the IC50 in data set [3] was 10 µM; in data set [1] it was 10.9 µM. In addition, the Activity entry in data set [2] is given as “Non-toxic”.

Regarding `O=c1c(-c2ccc(O)cc2)coc2cc(O)cc(O)c12` [GENISTEIN], the values for the IC50 in data set [3] and in data set [1] were 6.72 µM and 0.69 µM, respectively.

As for `CC(C)CC1OC(=O)CCNC(=O)[C@H](C(C)C)N(C)C(=O)[C@H](C(C)C)N(C)C(=O)[C@H](Cc2ccccc2)NC(=O)[C@@H]2C(C)CCN2C1=O` (stereo not given in full) [ISARIDIN C2] (cyclo(F[NMeV][NMeV][βAla][ξLac(3-iPr)][X2])), the IC50 in data set [3] stood at 12.1 µM; in data set [1], 10.1 µM. Besides, the Activity result in data set [2] is listed as “Non-toxic”.

Take `CC(C)CC1OC(=O)CCNC(=O)[C@H](C(C)C)N(C)C(=O)[C@H](C(C)C)N(C)C(=O)[C@H](Cc2ccccc2)NC(=O)[C@@H]2CCCN2C1=O` (stereo not given in full) [ISARIDIN E] (cyclo(F[NMeV][NMeV][βAla][ξLac(3-iPr)]P)): the IC50 was found to be 12.8 µM in data set [3] and 12.2 µM in data set [1]. Further, the Activity result in data set [2] was “Non-toxic”.

As to `CC[C@H](C)[C@@H]1NC(=O)[C@@H]2[C@@H](C)CCN2C(=O)[C@@H](CC(C)C)OC(=O)CCNC(=O)[C@H](C)N(C)C(=O)[C@H](C(C)C)N(C)C1=O` [ROSEOCARDIN], the IC50 in data set [3] is 15.1 µM. The Activity result in data set [2] is reported as “Non-toxic”.
